Data published in ChEMBL document CHEMBL3997837, “Potent covalent inhibitors of bacterial urease identified by activity-reactivity profiling” (Bioorg Med Chem Lett, 2017).
Where a name gives a salt, the structure may show the parent alone. Activity calls are given as the source filed them. The rule behind the calls is not given here.

Tests used:
[1] = Inhibition of Sporosarcina pasteurii CCM 2056 urease assessed as reduction in ammonia production by measuring steady state enzyme-inhibitor complex using urea as substrate measured for 120 mins by phenol-hypochlorite method
[2] = Inhibition of Sporosarcina pasteurii CCM 2056 urease assessed as reduction in ammonia production using urea as substrate measured for 120 mins by phenol-hypochlorite method
Sporosarcina pasteurii [3] = assay: Reversible inhibition of Sporosarcina pasteurii CCM 2056 urease assessed as reduction in ammonia production by measuring recovery of enzyme activity at 10 times IC50 preincubated for 60 mins followed by 100-fold dilution in to PBS containing urea as substrate by Berthelot colorimetric assay relative to control; design: Activity: scale not given: the % may be the effect or the level left
[4] = Inhibition of Sporosarcina pasteurii CCM 2056 urease assessed as reduction in ammonia production by measuring initial state enzyme-inhibitor complex using urea as substrate measured for 120 mins by phenol-hypochlorite method
Sporosarcina pasteurii [5] = assay: Competitive inhibition of Sporosarcina pasteurii CCM 2056 urease assessed as reduction in ammonia production preincubated with enzyme followed by addition of varying levels of urea as substrate measured for 120 mins by Lineweaver-Burk plot analysis
[6] = Glutathione reactivity in pH 7.4 PBS measured after 6 to 36 hrs in presence of 1.375 mmol GSH by DTNB reagent based spectrophotometric method
Summary of the method: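 Glutathione served as a model reactive-thiol compound. Unreacted GSH was quantified spectrophotometrically by a modified Ellman method, and reaction progress was followed over time up to 36 h.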

Sporosarcina pasteurii [7] = assay: Time-dependent Sporosarcina pasteurii CCM 2056 urease assessed as reduction in ammonia production using urea as substrate by phenol-hypochlorite method
[8] = Inhibition of Proteus mirabilis 543 urease at pH 5.5 assessed as reduction in ammonia production using urea as substrate measured after 15 mins by NaOH-hypochlorite method; conditions: read-out: IC50
Summary of the method: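 Intact Proteus mirabilis cells were tested at pH 5.5, matching physiological urine, with 5 mM urea. Inhibitors were added without preincubation, and IC50 was determined.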

[9] = Inhibition of Proteus mirabilis 543 urease at pH 5.5 assessed as reduction in ammonia production using urea as substrate preincubated for 120 mins followed by substrate addition measured after 15 mins by NaOH-hypochlorite method; conditions: read-out: IC50
Summary of the method: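 Intact Proteus mirabilis cells were preincubated with inhibitors in PBS for 2 h, then tested at pH 5.5, matching urine acidity, with 5 mM urea. IC50 was determined.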

BALB/3T3 = assay: Cytotoxicity against mouse BALB/3T3 cells assessed as reduction in cell proliferation after 72 hrs by SRB assay; assay type: cell-based; conditions: balb/3t3, 72 h
Summary of the method: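 Mouse BALB/3T3 fibroblasts were scored by SRB assay, with cytotoxicity given as LC50 values.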

Structure (SMILES)	Ki ([1]; read-out: Ki)	Ki ([2]; read-out: Ki)	Activity (Sporosarcina pasteurii [3])	Ki ([4]; read-out: Ki)	mode of inhibition (Sporosarcina pasteurii [5])	K [6]	log K [6]	TDI (Sporosarcina pasteurii [7])	Ki [1]	Ki [2]	inhibition (Sporosarcina pasteurii [3])	Ki [4]	IC50 [8]	IC50 [9]	LC50 (BALB/3T3)
COC(=O)/C=C/C1=CC(=O)CCC1	0.766 µM	0.694 µM	23.6%	46.5 µM	Active	0.0703 M⁻¹ s⁻¹	0.63	Active							
CCC(C)OC(=O)/C=C/C(=O)OC(C)CC (stereo not given)	59.2 µM	64.2 µM	46%	907 µM	Active			Active							
O=C(O)C#Cc1ccccc1	40.3 µM	37.1 µM	39.2%	584 µM	Active			Active							
O=C(O)/C=C/c1ccc([N+](=O)[O-])cc1	15.7 µM	11.9 µM	35.8%	323 µM	Active			Active							
C=C=CC(=O)OCC	2.27 µM	2.52 µM	29.1%	162 µM	Active			Active							
O=C1C=C(/C=C/C(=O)c2ccccc2)CCC1	0.493 µM	0.592 µM	21.5%	26.8 µM	Active			Active							
CCOC(=O)/C=C/c1ccc(C)cc1									Not Active	Not Active	inactive	Not Active			
CC(=O)NO [ACETOHYDROXAMIC ACID]		3.3 µM	29.1%										169 µM	91.4 µM	
O=C1C=CCC1	0.232 µM	0.291 µM	15.3%	11.2 µM	Active	0.487 M⁻¹ s⁻¹	1.5	Active							86.5 µM
COC(=O)/C=C\C(=O)OC [DIMETHYL MALEATE]									Not Active	Not Active	inactive	Not Active			
CC(=O)/C=C/C1=CC(=O)CCC1	21.3 µM	21.2 µM	38.8%	205 µM	Active			Active							
CCOC(=O)C#CC(=O)OCC	0.00744 µM	0.0102 µM	8.8%	0.852 µM	Active			Active							
C=C=CC(=O)NCc1ccccc1									Not Active	Not Active	inactive	Not Active			
CCOC(=O)/C=C/c1ccc([N+](=O)[O-])cc1					Active				Not Active	Not Active	inactive	Not Active			
O=C(O)/C=C\C(=O)O [MALEIC ACID]									Not Active	Not Active	inactive	Not Active			
CCCCOC(=O)/C=C/C(=O)OCCCC	66.7 µM	53.7 µM	45.1%	847 µM	Active			Active							

Structure (SMILES)	Ki ([1]; read-out: Ki)	Ki ([2]; read-out: Ki)	Activity (Sporosarcina pasteurii [3])	Ki ([4]; read-out: Ki)	mode of inhibition (Sporosarcina pasteurii [5])	K [6]	log K [6]	TDI (Sporosarcina pasteurii [7])	Ki [1]	Ki [2]	inhibition (Sporosarcina pasteurii [3])	Ki [4]	IC50 [8]	IC50 [9]	LC50 (BALB/3T3)
Cc1ccc(/C=C/C(=O)O)cc1	32.2 µM	34.2 µM	39.9%	633 µM	Active			Active							
C#CC(=O)OC	50.5 µM	46 µM	41.5%	804 µM	Active			Active							
C#CC(=O)O [PROPIOLIC ACID]	43.5 µM	44.4 µM	40.9%	729 µM	Active			Active							
CC#CC(=O)O	97.5 µM	109 µM	47.4%	1130 µM	Active			Active							
O=C(O)/C=C(\CC(=O)O)C(=O)O [ACONITIC ACID]		6.13 µM	33.8%		Active			Active							
CCOC(=O)/C=C/C(=O)OC(C)(C)C	25.7 µM	22.1 µM	39.3%	425 µM	Active			Active							
CCOC(=O)/C=C/C(=O)c1ccccc1	1.21 µM	3.96 µM	30.2%	29.2 µM	Active	2.18 M⁻¹ s⁻¹	2.12	Active							24.5 µM
COC(=O)/C=C(\CC(=O)OC)C(=O)OC		5.21 µM	31.5%		Active			Active							
CCOC(=O)/C=C/C(=O)OCC	12 µM	11.1 µM	34.3%	21.7 µM	Active			Active							
CCOC(=O)/C=C/C(=O)C(=O)OCC	0.113 µM	0.0928 µM	8.9%	32.8 µM	Active			Active							
O=C(O)/C=C/C1=CC(=O)CCC1	19.5 µM	17.8 µM	38.1%	189 µM	Active			Active							
CC#CC(=O)OCC	117 µM	126 µM	47.3%	1270 µM	Active			Active							
N#C/C=C/C1=CC(=O)CCC1	0.931 µM	0.784 µM	27.2%	55.1 µM	Active			Active							
CCOC(=O)C#Cc1ccccc1	47.1 µM	52.3 µM	44.7%	814 µM	Active			Active							
CC(C)OC(=O)/C=C/C(=O)OC(C)C	38.6 µM	42.4 µM	41.2%	678 µM	Active			Active							
CCOC(=O)/C=C/C(=O)O [ETHYL FUMARATE]	59.1 µM	52.4 µM	45.6%	888 µM	Active			Active							
